PMC2386536 (The Journal of Endocrinology, 2008)

Key:
[1] = test system: ischaemia–reperfusion injury in the rat; experiment: EPR free radical production from hearts after in vivo ischaemia–reperfusion; conditions: CP-H spin trap
Outline: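 Hearts were excised after in vivo ischaemia–reperfusion (45 min/2 h) and perfused retrogradely with warmed, gassed Krebs–Henseleit. With the LCA snare re-tied, 10 μl of 10−1 M CP-H spin trap was injected above the heart and 500 μl perfusate (drops 6–11) collected, four times per heart and averaged. This was repeated with the snare released, then with 500 U SOD. Samples were incubated at 37 °C for 20 min and read by EPR.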

[2] = mean arterial blood pressure and heart rate during ischaemia–reperfusion; assay type: in vivo, rat; conditions: data not shown
Outline: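 They were then dosed with test compound or vehicle for 5 days, with the last dose 2–3 h before surgery. Under pentobarbitone anaesthesia (60 mg/kg i.p.), MABP was recorded via a carotid artery cannula. The protocol was 20-min stabilisation, 45-min LCA occlusion, then 2-h reperfusion.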

[3] = test system: ischaemia and reperfusion in the rabbit; conditions: in vivo; cited from earlier work

For `C[C@]12CC[C@@H]3c4ccc(O)cc4CC[C@H]3[C@@H]1CC[C@@H]2O` [17βE2, 17β-oestradiol], the “free radical production from the AAR compared with placebo/vehicle” value [1] was “Significantly fewer free radicals” and the “effect on MABP pattern and MABP at end of ischaemia or reperfusion” value [2] was “did not have a significant effect”.
For `CCCc1c(-c2ccc(O)cc2)nn(-c2ccc(O)cc2)c1-c1ccc(O)cc1` [PPT, 4,4,4-4 propyl-(1H)-pyrazole 1,3,5-triyltrisphenol], the “cardioprotection / infarct size” value [3] is listed as “reduced infarct size”.
